Results gathered from unrelated publications.
Protocols differ between the studies behind these lines.
BRD4 BD2: Bromodomain-containing protein 4, BD2 (BRD4, Homo sapiens, UniProt O60885)
BRD4 BD1: Bromodomain-containing protein 4, BD1 (BRD4, Homo sapiens, UniProt O60885)

CN(C)CCN1CCN(c2nc(NCc3cccc(Cl)c3)c3cc(-c4ccc(=O)n(C)c4)ccc3n2)CC1
ΔTm (BRD4 BD2; thermal stability, DSF; 250 µM): 11 °C

CC(C)(C)c1cc(NC(=O)Nc2ccc(-c3cn4c(n3)sc3cc(OCCN5CCOCC5)ccc34)cc2)no1
ΔTm (BRD4 BD1; thermal stability, DSF; 100 µM): < 1 °C

Cc1cnc(Nc2ccc(OCCN3CCCC3)cc2)nc1Nc1cccc(S(=O)(=O)NC(C)(C)C)c1
ΔTm (BRD4 BD1; thermal stability, DSF; 10 µM): 3.8 °C

CC(C)[C@@H]1NC(=O)[C@@H]2CCCN2C(=O)[C@H](Cc2ccccc2)NC(=O)CSC[C@@H](C(=O)N[C@@H](Cc2ccc(O)cc2)C(N)=O)NC(=O)[C@H](Cc2c[nH]c3ccccc23)NC(=O)[C@H](CCCCN)NC(=O)[C@H](Cc2ccccc2)N(C)C(=O)[C@H](Cc2ccccc2)NC1=O
ΔTm (BRD4 BD1; thermal stability, DSF; 100 µM): -0.52 °C

COc1cc(C(=O)N2CCC(N3CCN(C)CC3)CC2)ccc1Nc1ncc2c(n1)N(C)c1ccccc1C(=O)N2C
ΔTm (BRD4 BD1; thermal stability, DSF; 10 µM): 2.1 °C

Cn1cc(C(=O)Nc2cccc(C(=O)O)c2)ccc1=O
ΔTm (BRD4 BD1; thermal stability, DSF; 100 µM): 0.9 °C

C[S+]([O-])c1ccc(-c2nc(-c3ccncc3)c(-c3ccc(F)cc3)[nH]2)cc1 (stereo not drawn)
ΔTm (BRD4 BD1; thermal stability, DSF; 10 µM): 1.32 °C

NS(=O)(=O)c1ccc(Nc2nc(-c3ccc(F)cc3)c3ccccc3n2)cc1
remaining binding (BRD4 BD2; binding, competition with immobilised ligand; 1 µM): 4%

Cc1cc2c(NC(=O)c3cccc(C(=O)O)c3)cccc2nn1
ΔTm (BRD4 BD1; thermal stability, DSF; 100 µM): 1.4 °C
